The source made the active and inactive calls. The calls are words filed in the database; no cut-off is given here.
Columns and labels:
[1] = tested on: SJ-G2; experiment: Cytotoxicity against human SJ-G2 cells assessed as growth inhibition at 25 uM measured after 72 hrs by MTT assay; assay type: functional, cell-based
Procedure, shortened: (§1)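 Log-phase cells were plated in duplicate at 2500–4000 cells/well in DMEM with 10% FBS, glutamine and antibiotics, at 37 °C under 5% CO2. Drug was added 24 h after plating from a 40 mM DMSO stock, to a final 25 μM. After 72 h exposure, MTT was read at 540 nm and % growth inhibition was calculated, with 100% meaning total growth inhibition.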

[2] = tested on: SW480; experiment: Cytotoxicity against human SW480 cells assessed as growth inhibition at 25 uM measured after 72 hrs by MTT assay; assay type: functional; procedure, shortened: as §1
[3] = tested on: BE(2)-C; experiment: Cytotoxicity against human BE(2)-C cells assessed as growth inhibition at 25 uM measured after 72 hrs by MTT assay; assay type: functional; procedure, shortened: as §1
[4] = tested on: DU-145; experiment: Cytotoxicity against human DU145 cells assessed as growth inhibition at 25 uM measured after 72 hrs by MTT assay; assay type: functional, cell-based; procedure, shortened: as §1
[5] = tested on: MCF7; experiment: Cytotoxicity against human MCF7 cells assessed as growth inhibition at 25 uM measured after 72 hrs by MTT assay; assay type: functional; procedure, shortened: as §1
[6] = tested on: A-431; experiment: Cytotoxicity against human A431 cells assessed as growth inhibition at 25 uM measured after 72 hrs by MTT assay; assay type: functional, cell-based; procedure, shortened: as §1
[7] = tested on: MIA; experiment: Cytotoxicity against human MIA cells assessed as growth inhibition at 25 uM measured after 72 hrs by MTT assay; assay type: functional; procedure, shortened: as §1
[8] = tested on: HT-29; experiment: Cytotoxicity against human HT-29 cells assessed as growth inhibition at 25 uM measured after 72 hrs by MTT assay; assay type: functional, cell-based; procedure, shortened: as §1
[9] = tested on: NCI-H460; experiment: Cytotoxicity against human H460 cells assessed as growth inhibition at 25 uM measured after 72 hrs by MTT assay; assay type: functional, cell-based; procedure, shortened: as §1
[10] = tested on: A2780; experiment: Cytotoxicity against human A2780 cells assessed as growth inhibition at 25 uM measured after 72 hrs by MTT assay; assay type: functional; procedure, shortened: as §1
[11] = tested on: SMA; experiment: Cytotoxicity against mouse SMA cells assessed as growth inhibition at 25 uM measured after 72 hrs by MTT assay

Cc1ccc(/C=C(\C#N)C(=O)NCc2ccc(Cl)c(Cl)c2)cc1
growth inhibition (GI) [1]: inactive | growth inhibition (GI) [2]: inactive | growth inhibition (GI) [3]: inactive | growth inhibition (GI) [4]: inactive | growth inhibition (GI) [5]: inactive | growth inhibition (GI) [6]: inactive | growth inhibition (GI) [7]: inactive | growth inhibition (GI) [8]: inactive | growth inhibition (GI) [9]: inactive | growth inhibition (GI) [10]: inactive | growth inhibition (GI) [11]: inactive

N#C/C(=C\c1ccc(Cl)cc1)C(=O)c1c[nH]c2ccccc12
growth inhibition (GI) [1]: inactive | growth inhibition (GI) [2]: inactive | growth inhibition (GI) [3]: inactive | growth inhibition (GI) [4]: inactive | growth inhibition (GI) [5]: inactive | growth inhibition (GI) [6]: inactive | growth inhibition (GI) [7]: inactive | growth inhibition (GI) [8]: inactive | growth inhibition (GI) [9]: inactive | growth inhibition (GI) [10]: inactive | growth inhibition (GI) [11]: inactive

N#C/C(=C\c1ccc(C(F)(F)F)cc1)C(=O)c1c[nH]c2ccccc12
growth inhibition (GI) [1]: inactive | growth inhibition (GI) [2]: inactive | growth inhibition (GI) [3]: inactive | growth inhibition (GI) [4]: inactive | growth inhibition (GI) [5]: inactive | growth inhibition (GI) [6]: inactive | growth inhibition (GI) [7]: inactive | growth inhibition (GI) [8]: inactive | growth inhibition (GI) [9]: inactive | growth inhibition (GI) [10]: inactive | growth inhibition (GI) [11]: inactive

Cc1ccc(/C=C(\C#N)C(=O)c2ccc[nH]2)cc1
growth inhibition (GI) [1]: inactive | growth inhibition (GI) [2]: inactive | growth inhibition (GI) [3]: inactive | growth inhibition (GI) [4]: inactive | growth inhibition (GI) [5]: inactive | growth inhibition (GI) [6]: inactive | growth inhibition (GI) [7]: inactive | growth inhibition (GI) [8]: inactive | growth inhibition (GI) [9]: inactive | growth inhibition (GI) [10]: inactive | growth inhibition (GI) [11]: inactive

N#C/C(=C\c1ccc2ccccc2c1)C(=O)c1ccc[nH]1
growth inhibition (GI) [1]: inactive | growth inhibition (GI) [2]: inactive | growth inhibition (GI) [3]: inactive | growth inhibition (GI) [4]: inactive | growth inhibition (GI) [5]: inactive | growth inhibition (GI) [6]: inactive | growth inhibition (GI) [7]: inactive | growth inhibition (GI) [8]: inactive | growth inhibition (GI) [9]: inactive | growth inhibition (GI) [10]: inactive | growth inhibition (GI) [11]: inactive

COc1ccc(CNC(=O)/C(C#N)=C/c2ccc(O)cc2)cc1
growth inhibition (GI) [1]: inactive | growth inhibition (GI) [2]: inactive | growth inhibition (GI) [3]: inactive | growth inhibition (GI) [4]: inactive | growth inhibition (GI) [5]: inactive | growth inhibition (GI) [6]: inactive | growth inhibition (GI) [7]: inactive | growth inhibition (GI) [8]: inactive | growth inhibition (GI) [9]: inactive | growth inhibition (GI) [10]: inactive | growth inhibition (GI) [11]: inactive

N#C/C(=C\c1ccc(O)cc1)C(=O)c1ccc[nH]1
growth inhibition (GI) [1]: inactive | growth inhibition (GI) [2]: inactive | growth inhibition (GI) [3]: inactive | growth inhibition (GI) [4]: inactive | growth inhibition (GI) [5]: inactive | growth inhibition (GI) [6]: inactive | growth inhibition (GI) [7]: inactive | growth inhibition (GI) [8]: inactive | growth inhibition (GI) [9]: inactive | growth inhibition (GI) [10]: inactive | growth inhibition (GI) [11]: inactive

N#C/C(=C\c1ccc2ccccc2c1)C(=O)c1c[nH]c2ccccc12
growth inhibition (GI) [1]: inactive | growth inhibition (GI) [2]: inactive | growth inhibition (GI) [3]: inactive | growth inhibition (GI) [4]: inactive | inhibition of growth at 25 µM ([5]; MCF7, 72 h, read-out: GI): 40% | growth inhibition (GI) [6]: inactive | growth inhibition (GI) [7]: inactive | growth inhibition (GI) [8]: inactive | growth inhibition (GI) [9]: inactive | growth inhibition (GI) [10]: inactive | growth inhibition (GI) [11]: inactive

COc1ccc(/C=C(\C#N)C(=O)NCc2ccc(OC)cc2)cc1
growth inhibition (GI) [1]: inactive | growth inhibition (GI) [2]: inactive | growth inhibition (GI) [3]: inactive | growth inhibition (GI) [4]: inactive | growth inhibition (GI) [5]: inactive | growth inhibition (GI) [6]: inactive | growth inhibition (GI) [7]: inactive | growth inhibition (GI) [8]: inactive | growth inhibition (GI) [9]: inactive | growth inhibition (GI) [10]: inactive | growth inhibition (GI) [11]: inactive

COc1ccc(/C=C(\C#N)C(=O)c2c[nH]c3ccccc23)cc1
growth inhibition (GI) [1]: inactive | growth inhibition (GI) [2]: inactive | growth inhibition (GI) [3]: inactive | growth inhibition (GI) [4]: inactive | growth inhibition (GI) [5]: inactive | growth inhibition (GI) [6]: inactive | growth inhibition (GI) [7]: inactive | growth inhibition (GI) [8]: inactive | growth inhibition (GI) [9]: inactive | growth inhibition (GI) [10]: inactive | growth inhibition (GI) [11]: inactive

N#C/C(=C\c1ccc(O)cc1)C(=O)NCc1ccc(Cl)c(Cl)c1
growth inhibition (GI) [1]: inactive | growth inhibition (GI) [2]: inactive | growth inhibition (GI) [3]: inactive | growth inhibition (GI) [4]: inactive | growth inhibition (GI) [5]: inactive | growth inhibition (GI) [6]: inactive | growth inhibition (GI) [7]: inactive | growth inhibition (GI) [8]: inactive | growth inhibition (GI) [9]: inactive | growth inhibition (GI) [10]: inactive | growth inhibition (GI) [11]: inactive

N#C/C(=C\c1ccc([N+](=O)[O-])cc1)C(=O)c1ccc[nH]1
growth inhibition (GI) [1]: inactive | growth inhibition (GI) [2]: inactive | growth inhibition (GI) [3]: inactive | growth inhibition (GI) [4]: inactive | growth inhibition (GI) [5]: inactive | growth inhibition (GI) [6]: inactive | growth inhibition (GI) [7]: inactive | growth inhibition (GI) [8]: inactive | growth inhibition (GI) [9]: inactive | growth inhibition (GI) [10]: inactive | growth inhibition (GI) [11]: inactive

N#C/C(=C\c1ccc(O)cc1)C(=O)c1c[nH]c2ccccc12
growth inhibition (GI) [1]: inactive | growth inhibition (GI) [2]: inactive | growth inhibition (GI) [3]: inactive | growth inhibition (GI) [4]: inactive | growth inhibition (GI) [5]: inactive | growth inhibition (GI) [6]: inactive | growth inhibition (GI) [7]: inactive | growth inhibition (GI) [8]: inactive | growth inhibition (GI) [9]: inactive | growth inhibition (GI) [10]: inactive | growth inhibition (GI) [11]: inactive

Cc1ccc(/C=C(\C#N)C(=O)c2c[nH]c3ccccc23)cc1
growth inhibition (GI) [1]: inactive | growth inhibition (GI) [2]: inactive | growth inhibition (GI) [3]: inactive | growth inhibition (GI) [4]: inactive | growth inhibition (GI) [5]: inactive | growth inhibition (GI) [6]: inactive | growth inhibition (GI) [7]: inactive | growth inhibition (GI) [8]: inactive | growth inhibition (GI) [9]: inactive | growth inhibition (GI) [10]: inactive | growth inhibition (GI) [11]: inactive

COc1ccc(CNC(=O)/C(C#N)=C/c2ccc(CO)o2)cc1
growth inhibition (GI) [1]: inactive | growth inhibition (GI) [2]: inactive | growth inhibition (GI) [3]: inactive | growth inhibition (GI) [4]: inactive | growth inhibition (GI) [5]: inactive | growth inhibition (GI) [6]: inactive | growth inhibition (GI) [7]: inactive | growth inhibition (GI) [8]: inactive | growth inhibition (GI) [9]: inactive | growth inhibition (GI) [10]: inactive | growth inhibition (GI) [11]: inactive

N#C/C(=C\c1ccc(Cl)c(Cl)c1)C(=O)c1ccc[nH]1
growth inhibition (GI) [1]: inactive | growth inhibition (GI) [2]: inactive | growth inhibition (GI) [3]: inactive | growth inhibition (GI) [4]: inactive | growth inhibition (GI) [5]: inactive | growth inhibition (GI) [6]: inactive | growth inhibition (GI) [7]: inactive | growth inhibition (GI) [8]: inactive | growth inhibition (GI) [9]: inactive | growth inhibition (GI) [10]: inactive | growth inhibition (GI) [11]: inactive

COc1ccc(/C=C(\C#N)C(=O)c2ccc[nH]2)cc1
growth inhibition (GI) [1]: inactive | growth inhibition (GI) [2]: inactive | growth inhibition (GI) [3]: inactive | growth inhibition (GI) [4]: inactive | growth inhibition (GI) [5]: inactive | growth inhibition (GI) [6]: inactive | growth inhibition (GI) [7]: inactive | growth inhibition (GI) [8]: inactive | growth inhibition (GI) [9]: inactive | growth inhibition (GI) [10]: inactive | growth inhibition (GI) [11]: inactive

N#C/C(=C\c1ccc(C(F)(F)F)cc1)C(=O)c1ccc[nH]1
growth inhibition (GI) [1]: inactive | growth inhibition (GI) [2]: inactive | growth inhibition (GI) [3]: inactive | growth inhibition (GI) [4]: inactive | growth inhibition (GI) [5]: inactive | growth inhibition (GI) [6]: inactive | growth inhibition (GI) [7]: inactive | growth inhibition (GI) [8]: inactive | growth inhibition (GI) [9]: inactive | growth inhibition (GI) [10]: inactive | growth inhibition (GI) [11]: inactive

Source: ChEMBL document CHEMBL2331240, “Focused library development of 2-phenylacrylamides as broad spectrum cytotoxic agents” (2013)
